Data published in ChEMBL document CHEMBL5131497, “Design, Synthesis, and Characterization of TNP-2198, a Dual-Targeted Rifamycin-Nitroimidazole Conjugate with Potent Activity against Microaerophilic and Anaerobic Bacterial Pathogens” (J Med Chem, 2022).
In brackets after ≈: the same amount, converted by molar mass.

How the values were obtained:
Assay type in all cases: functional
Clostridioides difficile [1] = assay: Antibacterial activity against Clostridioides difficile ATCC 9689
Helicobacter pylori [2] = assay: Antibacterial activity against Helicobacter pylori ATCC 700392
Procedure, shortened: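 Agar dilution per CLSI. Wild-type H. pylori ATCC 700392 (CB1531). Drugs prepared from 100× stocks as 2-fold dilutions in Mueller–Hinton agar with aged (≥2 weeks) sheep blood (5% v/v). Combinations were at 1:1 molar ratio. MIC read after 5 days at 35 °C under microaerobic atmosphere from a campylobacter gas-generating system.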

Staphylococcus aureus = assay: Antibacterial activity against Staphylococcus aureus ATCC 29213
Bacteroides fragilis = assay: Antibacterial activity against metronidazole-resistant Bacteroides fragilis MMX 3387
[3] = system: Bacteroides thetaiotaomicron; assay: Antibacterial activity against metronidazole-resistant Bacteroides thetaiotaomicron MMX 3409
Campylobacter gracilis = assay: Antibacterial activity against Bacteroides gracilis ATCC 33236 MMX 1270
Bacteroides uniformis = assay: Antibacterial activity against Bacteroides uniformis MMX 1277
Phocaeicola vulgatus = assay: Antibacterial activity against Bacteroides vulgatus MMX 8348
Clostridioides difficile [4] = assay: Antibacterial activity against rifampicin-resistant Clostridium difficile MMX 3587
Peptostreptococcus sp. = assay: Antibacterial activity against Peptostreptococcus magnus ATCC 14956
Prevotella disiens = assay: Antibacterial activity against Prevotella disiens MMX 3457
Helicobacter pylori [5] = assay: Antibacterial activity against Helicobacter pylori infected in C57/BL6 mouse assessed as bacterial load in stomach at 1 mg/kg administered twice daily via oral gavage starting from 7 days post inoculation and administered for 7 days in presence of 10 mg/kg clarithromycin and 20 mg/kg amoxicillin (reference value: 5.25 log10CFU); conditions: time 7 day
Helicobacter pylori [6] = assay: Antibacterial activity against metronidazole-resistant Helicobacter pylori CB1573 harboring rdxAR16S mutant at 1:1 compound to metronidazole molar ratio measured after 5 days in presence of metronidazole by agar dilution method; conditions: CB1573, 120 h, time 5 day
Procedure, shortened: (§1)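 Agar dilution per CLSI. Wild-type ATCC 700392 (CB1531) and its derivatives carry defined resistance determinants. Drugs, alone or in 1:1 molar mixtures, were diluted 2-fold from 100× stocks into Mueller–Hinton agar with aged (≥2 weeks) sheep blood (5% v/v). MIC read after 5 days at 35 °C under microaerobic conditions from a campylobacter gas-generating system.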

Helicobacter pylori [7] = assay: Antibacterial activity against rifampicin-resistant Helicobacter pylori CB1903 harboring rpoBD530V mutant measured after 5 days by agar dilution method; conditions: CB1903, 120 h, time 5 day; procedure, shortened: as §1
Helicobacter pylori [8] = assay: Antibacterial activity against rifampicin-resistant Helicobacter pylori CB1902 harboring rpoBV149F mutant measured after 5 days by agar dilution method; conditions: CB1902, 120 h, time 5 day; procedure, shortened: as §1
Helicobacter pylori [9] = assay: Antibacterial activity against rifampicin-resistant Helicobacter pylori CB1902 harboring rpoBV149F mutant at 1:1 compound to metronidazole molar ratio measured after 5 days in presence of metronidazole by agar dilution method; conditions: CB1902, 120 h, time 5 day; procedure, shortened: as §1
Helicobacter pylori [10] = assay: Antibacterial activity against rifampicin-resistant Helicobacter pylori CB1903 harboring rpoBD530V mutant at 1:1 compound to metronidazole molar ratio measured after 5 days in presence of metronidazole by agar dilution method; conditions: CB1903, 120 h, time 5 day; procedure, shortened: as §1
Helicobacter pylori [11] = assay: Antibacterial activity against rifampicin-resistant Helicobacter pylori CB1614 harboring rpoBL525I/D530N mutant measured after 5 days by agar dilution method; conditions: CB1614, 120 h, time 5 day; procedure, shortened: as §1
Helicobacter pylori [12] = assay: Antibacterial activity against rifampicin-resistant Helicobacter pylori CB1614 harboring rpoBL525I/D530N at 1:1 compound to metronidazole molar ratio measured after 5 days in presence of metronidazole by agar dilution method; conditions: CB1614, 120 h, time 5 day; procedure, shortened: as §1
Helicobacter pylori [13] = assay: Antibacterial activity against metronidazole/rifampicin-resistant Helicobacter pylori CB1771 harboring rpoBL525I/D530N/rdxAE75stop mutant measured after 5 days by agar dilution method; conditions: CB1771, 120 h, time 5 day; procedure, shortened: as §1
Helicobacter pylori [14] = assay: Antibacterial activity against metronidazole/rifampicin-resistant Helicobacter pylori CB1771 harboring rpoBL525I/D530N/rdxAE75stop mutant at 1:1 compound to metronidazole molar ratio measured after 5 days in presence of metronidazole by agar dilution method; conditions: CB1771, 120 h, time 5 day; procedure, shortened: as §1
Helicobacter pylori [15] = assay: Antibacterial activity against metronidazole/rifampicin-resistant Helicobacter pylori CB1893 harboring rpoBL525I/D530N/rdxAR16S mutant measured after 5 days by agar dilution method; conditions: CB1893, 120 h, time 5 day; procedure, shortened: as §1
Helicobacter pylori [16] = assay: Antibacterial activity against metronidazole/rifampicin-resistant Helicobacter pylori CB1893 harboring rpoBL525I/D530N/rdxAR16S mutant at 1:1 compound to metronidazole molar ratio measured after 5 days in presence of metronidazole by agar dilution method; conditions: CB1893, 120 h, time 5 day; procedure, shortened: as §1

Row | Compound | MIC (Clostridioides difficile [1]) [µg/mL] | MIC (Helicobacter pylori [2]) [µg/mL] | MIC (Staphylococcus aureus) [µg/mL] | further results
1 | CO[C@H]1/C=C/O[C@@]2(C)Oc3c(C)c(O)c4c(c3C2=O)C2=NC3(CCN(CC(=O)Nc5ncc([N+](=O)[O-])s5)CC3)NC2=C(NC(=O)/C(C)=C\C=C\[C@H](C)[C@H](O)[C@@H](C)[C@@H](O)[C@@H](C)[C@H](OC(C)=O)[C@@H]1C)C4=O | 0.001 (≈ 0.00102 µM) | 0.004 (≈ 0.0041 µM) |  | 
2 | CO[C@H]1/C=C/O[C@@]2(C)Oc3c(C)c(O)c4c(c3C2=O)C2=NC3(CCN(CC5(C)Cn6cc([N+](=O)[O-])nc6O5)CC3)NC2=C(NC(=O)/C(C)=C\C=C\[C@H](C)[C@H](O)[C@@H](C)[C@@H](O)[C@@H](C)[C@H](OC(C)=O)[C@@H]1C)C4=O (some centres undefined) |  | 0.03 (≈ 0.0309 µM) | 0.03 (≈ 0.0309 µM) | 
3 | CO[C@H]1/C=C/O[C@@]2(C)Oc3c(C)c(O)c4c(O)c(c(N5CCN(c6ccc(OCC7(C)Cn8cc([N+](=O)[O-])nc8O7)cc6)CC5)c(O)c4c3C2=O)NC(=O)/C(C)=C\C=C\[C@H](C)[C@H](O)[C@@H](C)[C@@H](O)[C@@H](C)[C@H](OC(C)=O)[C@@H]1C (some centres undefined) | 0.03 (≈ 0.0284 µM) | 1 (≈ 0.948 µM) | 0.015 (≈ 0.0142 µM) | 
4 | CO[C@H]1/C=C/O[C@@]2(C)Oc3c(C)c(O)c4c(O)c(c(N5CCN(C(=O)c6ccc(OCC7(C)Cn8cc([N+](=O)[O-])nc8O7)cc6)CC5)c(O)c4c3C2=O)NC(=O)/C(C)=C\C=C\[C@H](C)[C@H](O)[C@@H](C)[C@@H](O)[C@@H](C)[C@H](OC(C)=O)[C@@H]1C (some centres undefined) |  | 4 (≈ 3.69 µM) | 0.25 (≈ 0.231 µM) | 
5 | CO[C@H]1/C=C/O[C@@]2(C)Oc3c(C)c(O)c4c(c3C2=O)C2=NC3(CCN(Cc5ccc(CO[C@@H]6COc7nc([N+](=O)[O-])cn7C6)cc5)CC3)NC2=C(NC(=O)/C(C)=C\C=C\[C@H](C)[C@H](O)[C@@H](C)[C@@H](O)[C@@H](C)[C@H](OC(C)=O)[C@@H]1C)C4=O | 0.001 (≈ 0.000927 µM) | 0.03 (≈ 0.0278 µM) | 0.03 (≈ 0.0278 µM) | 
6 | CCC[C@@H]1C[C@@H](C(=O)N[C@@H]([C@H]2O[C@H](SC)[C@H](O)[C@@H](O)[C@H]2O)[C@H](C)Cl)N(C)C1 [CLINDAMYCIN] |  |  |  | MIC (Bacteroides fragilis): 2 µg/mL (≈ 4.71 µM); MIC [3]: > 64 µg/mL; MIC (Campylobacter gracilis): 0.06 µg/mL (≈ 0.141 µM); MIC (Bacteroides uniformis): 0.25 µg/mL (≈ 0.588 µM); MIC (Phocaeicola vulgatus): 0.25 µg/mL (≈ 0.588 µM); MIC (Clostridioides difficile [4]): 8 µg/mL (≈ 18.8 µM); MIC (Peptostreptococcus sp.): 1 µg/mL (≈ 2.35 µM); MIC (Prevotella disiens): 0.25 µg/mL (≈ 0.588 µM)
7 | COc1ccc2[nH]c([S+]([O-])Cc3ncc(C)c(OC)c3C)nc2c1 (centres undefined) [OMEPRAZOLE] |  |  |  | Activity (Helicobacter pylori [5]): 1.7 log10CFU
8 | O=[N+]([O-])c1cn2c(n1)OC[C@@H](OCc1ccc(OC(F)(F)F)cc1)C2 [PRETOMANID] | 16 (≈ 44.5 µM) | 2 (≈ 5.57 µM) | > 32 | 
9 | CO[C@H]1/C=C/O[C@@]2(C)Oc3c(C)c(O)c4c(c3C2=O)C2=NC3(CCN(CC(C)C)CC3)NC2=C(NC(=O)/C(C)=C\C=C\[C@H](C)[C@H](O)[C@@H](C)[C@@H](O)[C@@H](C)[C@H](OC(C)=O)[C@@H]1C)C4=O [RIFABUTIN] | 0.0001 (≈ 0.000118 µM) | 0.001 (≈ 0.00118 µM) | 0.03 (≈ 0.0354 µM) | MIC (Helicobacter pylori [6]): ≤ 0.002 µg/mL; MIC (Helicobacter pylori [7]): 16 µg/mL (≈ 18.9 µM); MIC (Helicobacter pylori [8]): 16 µg/mL (≈ 18.9 µM); MIC (Helicobacter pylori [9]): 2 µg/mL; MIC (Helicobacter pylori [10]): 1 µg/mL; MIC (Helicobacter pylori [11]): 16 µg/mL (≈ 18.9 µM); MIC (Helicobacter pylori [12]): 2 µg/mL; MIC (Helicobacter pylori [13]): 16 µg/mL (≈ 18.9 µM); MIC (Helicobacter pylori [14]): 16 µg/mL; MIC (Helicobacter pylori [15]): 16 µg/mL (≈ 18.9 µM); MIC (Helicobacter pylori [16]): 16 µg/mL
10 | CO[C@H]1/C=C/O[C@@]2(C)Oc3c(C)c(O)c4c(=O)c(c5oc6cc(N7CCN(CC(C)C)CC7)cc(O)c6nc-5c4c3C2=O)NC(=O)/C(C)=C\C=C\[C@H](C)[C@H](O)[C@@H](C)[C@@H](O)[C@@H](C)[C@H](OC(C)=O)[C@@H]1C [RIFALAZIL] | 0.001 (≈ 0.00106 µM) | 0.002 (≈ 0.00213 µM) | 0.004 (≈ 0.00425 µM) | 
11 | CO[C@H]1/C=C/O[C@@]2(C)Oc3c(C)c(O)c4c(O)c(c5c(nc6cc(C)ccn65)c4c3C2=O)NC(=O)/C(C)=C\C=C\[C@H](C)[C@H](O)[C@@H](C)[C@@H](O)[C@@H](C)[C@H](OC(C)=O)[C@@H]1C [RIFAXIMIN] | 0.004 (≈ 0.00509 µM) | 1 (≈ 1.27 µM) | 0.06 (≈ 0.0763 µM) | 
